Measurements from PMC4203514 (Autophagy, 2014).

Legend:
[1] = tested on: peripheral blood mononuclear cells; assay: Autophagic vacuole; assay type: in vivo, human; conditions: after 2 wk run-in of HCQ; baseline 2.19
[2] = tested on: peripheral blood mononuclear cells; assay: PK-PD CART analysis of HCQ peak concentration versus AV accumulation in PBMC; assay type: in vivo, human
In short: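 Exploratory classification and regression trees analysis used 26 patients with complete PK and PD data. The target was change in PBMC AV count from baseline to 2 wk. Predictors were Cmin, Cmax and AUC, taken from model-simulated individual blood profiles. The PK-PD relationship was also examined after 4 wk of combined therapy. The Cmax threshold was tested by Kruskal-Wallis (medians) and Kolmogorov-Smirnov two-sample tests.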

[3] = Population pharmacokinetics of HCQ in whole blood; assay type: in vivo, human; conditions: for Vd/F: human, oral, Vc/F, apparent central volume of distribution
In short: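 Whole blood was sampled in sodium heparin pre-dose and at 2, 4, 8 and 12 wk and 6 mo, then stored at −70 °C. Samples were assayed in duplicate by HPLC-MS/MS with a deuterated internal standard against a 1/x-weighted linear curve (1–5000 ng/mL; LLOQ 1.0 ng/mL). One- and two-compartment first-order models were fitted by nonlinear mixed-effects (Lindstrom-Bates) with log-normal inter-individual variability. Precision came from 1000 bootstrap runs, and individual parameters were used for profile simulations.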

[4] = tested on: glioma; conditions: cited from earlier work
[5] = tested on: patients with advanced solid tumors; assay: Treatment-related adverse events by grade; assay type: in vivo, human
In short: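 Patients who took at least one dose of the oral test compound, given with a dose-intense oral alkylating agent, were evaluable for toxicity. Adverse events were graded by NCI Common Toxicity Criteria v3.0, and haematological toxicities were attributed to the alkylating agent. Complete blood counts were done weekly for the first 6 wk and biweekly thereafter. Treatment ran in 28 d cycles.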

[6] = population PK, 1000 bootstrap runs
[7] = population PK, whole blood, 35 patients

CCN(CCO)CCCC(C)Nc1ccnc2cc(Cl)ccc12 (centres unmarked) [HCQ, hydroxychloroquine]
Mean AV count per cell in PBMC [1]: 2.45
Threshold HCQ Cmax that correlated with AV accumulation (CART) ([2]; after 2 wk of single agent HCQ, 26 patients): 1554 ng/mL
Threshold HCQ Cmax for AV change (CART) ([2]; baseline to 4 wk of combined therapy (TMZ + HCQ), 21 patients): 856 ng/mL
Median AV change from baseline to 2 wk ([2]; patients with Cmax above 1554 ng/mL (n = 18), IQR -0.45, 1.37): 0.89
Median AV change from baseline to 2 wk ([2]; patients with Cmax below 1554 ng/mL (n = 8), IQR −1.35, 0.03): −0.21
Vd/F ([3]; whole blood, bootstrap estimate, population PK, 1000 bootstrap runs): 500 L
Vd/F ([3]; whole blood, model estimate, population PK, 35 patients): 486 L
Cl/F, apparent oral clearance, bootstrap estimate [3, 6]: 10.085 L/h
Ka, absorption rate constant, bootstrap estimate [3, 6]: 0.999 h⁻¹
Vp/F, apparent peripheral volume of distribution, bootstrap estimate [3, 6]: 1400.415 L
Cl/F, apparent oral clearance, model estimate [3, 7]: 9.975 L/h
Ka, absorption rate constant, model estimate [3, 7]: 0.998 h⁻¹
Vp/F, apparent peripheral volume of distribution, model estimate [3, 7]: 1406.52 L
Time to steady-state HCQ blood concentration, on average ([3]; simulated for individual patients with final PK model, (16 d)): 400 h
Myelosuppression ([4]; HCQ 800 mg with TMZ 75 mg/m^2 daily and brain radiation): all experienced grade 4 myelosuppression
Maximal tolerated dose of HCQ ([4]; combined with TMZ 75 mg/m^2 daily for 6 wk with concomitant brain radiation): 600 mg daily
Abdominal fullness G1/G2 ([5]; All patients, HCQ with TMZ): 2 (6) No. (%)
Abdominal pain G1/G2 ([5]; All patients, HCQ with TMZ): 2 (6) No. (%)
Anemia G1/G2 ([5]; All patients, HCQ with TMZ): 1 (3) No. (%)
Anemia G3/G4 ([5]; All patients, HCQ with TMZ): 1 (3) No. (%)
Anorexia G1/G2 ([5]; All patients, HCQ with TMZ): 13 (35) No. (%)
Bradycardia G1/G2 ([5]; All patients, HCQ with TMZ): 2 (6) No. (%)
Constipation G1/G2 ([5]; All patients, HCQ with TMZ): 8 (22) No. (%)
Diarrhea G1/G2 ([5]; All patients, HCQ with TMZ): 9 (24) No. (%)
Dizziness G1/G2 ([5]; All patients, HCQ with TMZ): 2 (6) No. (%)
Dyspepsia G1/G2 ([5]; All patients, HCQ with TMZ): 2 (6) No. (%)
Headaches G1/G2 ([5]; All patients, HCQ with TMZ): 3 (8) No. (%)
Hypotension G1/G2 ([5]; All patients, HCQ with TMZ): 3 (8) No. (%)
Leukopenia G3/G4 ([5]; All patients, HCQ with TMZ): 1 (3) No. (%)
Lymphopenia G1/G2 ([5]; All patients, HCQ with TMZ): 5 (14) No. (%)
Lymphopenia G3/G4 ([5]; All patients, HCQ with TMZ): 5 No. (%)
Myalgias G1/G2 ([5]; All patients, HCQ with TMZ): 2 (6) No. (%)
Nausea G1/G2 ([5]; All patients, HCQ with TMZ): 24 (65) No. (%)
Nausea G3/G4 ([5]; All patients, HCQ with TMZ): 1 (3) No. (%)
Neutropenia G3/G4 ([5]; All patients, HCQ with TMZ): 2 (6) No. (%)
Pruritus G1/G2 ([5]; All patients, HCQ with TMZ): 4 (12) No. (%)
Rash G1/G2 ([5]; All patients, HCQ with TMZ): 3 (8) No. (%)
Rash G3/G4 ([5]; All patients, HCQ with TMZ): 1 (3) No. (%)
Taste change G1/G2 ([5]; All patients, HCQ with TMZ): 2 (6) No. (%)
Thrombocytopenia G1/G2 ([5]; All patients, HCQ with TMZ): 5 (14) No. (%)
Thrombocytopenia G3/G4 ([5]; All patients, HCQ with TMZ): 2 (6) No. (%)
Vomiting G3/G4 ([5]; All patients, HCQ with TMZ): 1 (3) No. (%)
Abdominal fullness G1/G2 ([5]; HCQ 200 mg (n = 3) with TMZ): 1 (33) No. (%)
Anorexia G1/G2 ([5]; HCQ 200 mg (n = 3) with TMZ): 1 (33) No. (%)
Constipation G1/G2 ([5]; HCQ 200 mg (n = 3) with TMZ): 1 (33) No. (%)
Fatigue G1/G2 ([5]; HCQ 200 mg (n = 3) with TMZ): 1 (33) No. (%)
Lymphopenia G1/G2 ([5]; HCQ 200 mg (n = 3) with TMZ): 1 (33) No. (%)
Lymphopenia G3/G4 ([5]; HCQ 200 mg (n = 3) with TMZ): 1 (33) No. (%)
Nausea G1/G2 ([5]; HCQ 200 mg (n = 3) with TMZ): 1 (33) No. (%)
Vomiting G1/G2 ([5]; HCQ 200 mg (n = 3) with TMZ): 1 (33) No. (%)
Abdominal fullness G1/G2 ([5]; HCQ 400 mg (n = 4) with TMZ): 1 (25) No. (%)
Anorexia G1/G2 ([5]; HCQ 400 mg (n = 4) with TMZ): 1 (25) No. (%)
Diarrhea G1/G2 ([5]; HCQ 400 mg (n = 4) with TMZ): 1 (25) No. (%)
Fatigue G1/G2 ([5]; HCQ 400 mg (n = 4) with TMZ): 2 (50) No. (%)
Hypotension G1/G2 ([5]; HCQ 400 mg (n = 4) with TMZ): 1 (25) No. (%)
Lymphopenia G3/G4 ([5]; HCQ 400 mg (n = 4) with TMZ): 2 (50) No. (%)
Myalgias G1/G2 ([5]; HCQ 400 mg (n = 4) with TMZ): 1 (25) No. (%)
Nausea G1/G2 ([5]; HCQ 400 mg (n = 4) with TMZ): 4 (100) No. (%)
Thrombocytopenia G1/G2 ([5]; HCQ 400 mg (n = 4) with TMZ): 1 (25) No. (%)
